Source: PubChem (several laboratories)
This is a sample that favours compounds with a hit; in the whole collection about 2% have one here.
CRFR2-BP ag: agonists of CRF-BP/CRF-R2 complex, primary screen, cell-based, HEK293, calcium dye fluorescence, uHTS; CRF-binding protein / CRF receptor 2 complex (human); actives 0.46% (n = 350,000); calcium dye fluorescence (FLIPR); percent of saturating CRF peptide response; activation, % at 13.2 µM;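 active = activation of at least 50%, plus an integration ratio under a set limit after plate pattern correction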;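 note: plate controls were neutral control wells without compound for no effect and CRF at EC100 for full effect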
TRPN1 ag: zebrafish TRPN1 channel agonists, primary screen, cell-based, HEK293, calcium fluorescence; HEK293 zebrafish TRPN1-YFP, Fluo-8 calcium fluorescence; 100% = response to 87 µM carbachol; transient receptor potential cation channel N1 (TRPN1/NompC), Danio rerio; actives 0.18% (n = 220,000); activation, % at 3 µM;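 active = activation above its plate's cutoff, the mean activation of test wells on that plate plus 3 SD, cut at about 19% in these data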;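 note: 0% = DMSO alone and 100% = 87 µM carbachol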
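Material: zebrafish TRPN1-YFP in HEK293 cells. Doses: one dose of 3 µM, 0.3% DMSO. Incubation: dye 1 h 37 °C plus 30 min RT. Measured by: intracellular calcium fluorescence with Fluo-8.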
TRPML3 agonist: human TRPML3 channel agonists, primary screen, cell-based, HEK293 TRPML3-YFP, Fluo-8 calcium fluorescence, 3 µM. Mucolipin-3 (Homo sapiens), Q8TDD5. 100% = the carbachol control signal. activation, % at 3 µM. actives 0.29% (n = 220,000). AID 1448, 2008;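 active = activation above its plate's cutoff, the mean activation of the plate's test wells plus 3 SD, cut at about 12% in these data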;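 note: 0% = DMSO only wells and 100% = carbachol wells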
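Material: TRPML3-YFP stable HEK293 cells | Dosing: One concentration, 3 µM nominal, 0.3% DMSO | Timing: 125 s total fluorescence read per well | Technique: Fluo-8 calcium dye fluorescence, ex 470-495, em 515-575 nm | Measure: Percent activation from peak-to-basal fluorescence ratio, scaled between DMSO and carbachol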
GPR7 antagonist: GPR7 receptor antagonists, primary screen, cell-based, fluorescence, single concentration | actives 1.1% (n = 290,000) | GPR7-expressing cells, fluorescence antagonist assay | inhibition, % at 4.4 µM | AID 1861, 2009; in the data active = inhibition above about 16%, passing the limit was not always enough;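 note: cells stimulated with the agonist NPW; 0% = agonist with vehicle and 100% = vehicle without agonist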
Target sequence (P48145 whole entry, looked up): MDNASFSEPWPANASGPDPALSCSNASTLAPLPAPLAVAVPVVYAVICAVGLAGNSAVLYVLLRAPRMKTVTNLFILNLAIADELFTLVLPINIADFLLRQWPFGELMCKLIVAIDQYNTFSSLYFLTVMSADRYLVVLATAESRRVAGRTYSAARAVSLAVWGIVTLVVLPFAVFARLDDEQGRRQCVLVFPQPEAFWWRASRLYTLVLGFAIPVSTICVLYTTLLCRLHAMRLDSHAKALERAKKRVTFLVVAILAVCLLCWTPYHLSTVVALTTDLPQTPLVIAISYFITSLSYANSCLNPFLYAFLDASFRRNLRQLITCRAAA
CRFR2-BP antag: antagonists of CRF-BP/CRF-R2 complex, primary screen, cell-based, HEK293, calcium dye fluorescence, uHTS | CRF-induced calcium fluorescence | inhibition, % at 11.8 µM | actives 0.59% (n = 350,000);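 active = inhibition of the ligand-induced calcium signal above about 50% at the single tested concentration, limit read from the data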
GPR7 antag cf: GPR7 receptor antagonists, confirmation, cell-based, fluorescence, single concentration; actives 52% (n = 2,400); GPR7-expressing cells, calcium fluorescence antagonist mode; inhibition, % at 4.4 µM; shares compounds with GPR7 antagonist; in the data active = inhibition above about 24%;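 note: stimulated with the GPR7 agonist NPW; 0% = agonist plus vehicle and 100% = vehicle alone without agonist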
MCHR1 antagonist: MCHR1 antagonists in cells, counter-screen for GPR7 antagonist project, cell-based, fluorescence, human; shares compounds with GPR7 antagonist; MCHR1-expressing cells, fluorescence antagonist assay; inhibition, % at 4.4 µM; actives 62% (n = 2,400); AID 2148, 2009; in the data active = inhibition above about 22%;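 note: 0% = vehicle with agonist and 100% = vehicle without agonist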
Starred values were filed as active, the others as inactive; · = no result given.

SMILES | CRFR2-BP ag | TRPN1 ag | TRPML3 agonist | GPR7 antagonist | CRFR2-BP antag | GPR7 antag cf | MCHR1 antagonist
CC(OC(=O)c1cc(S(=O)(=O)N2CCOCC2)ccc1Br)C(=O)N1CCOCC1 (configuration not stated) | 0.0 | · | · | · | -7.1 | · | ·
Cc1ccc(CNC(=O)c2cccc3c2C(=O)c2ccc(N4CCOCC4)cc2S3(=O)=O)cc1 | 10.7 | · | · | · | 18.5 | · | ·
CCOC(=O)c1c(NC(=O)CN2C(=O)NC(C)(c3ccc(OC(F)F)cc3)C2=O)sc(C)c1C (configuration not stated) | 17.4 | 8.8 | 3.0 | 71.2* | -80.6 | 68.1* | 85.9*
Cc1onc(-c2cccc(Cl)c2Cl)c1C(=O)O/N=C(\N)c1ccc([N+](=O)[O-])o1 | -2.2 | -1.0 | 0.3 | 30.8* | 3.8 | 45.0* | 54.9*
CCC(C)(C(=O)NC1CCCCC1)N(Cc1ccco1)C(=O)c1ccc2c(c1)OCO2 (configuration not stated) | 0.4 | -0.4 | -0.1 | 34.4* | -0.2 | 34.4* | 11.7
O=C(Nc1ccccc1)c1cccc(S(=O)(=O)NC2CCCC2)c1 | 1.1 | · | · | -14.5 | -0.5 | · | ·
Cc1ccc(C2c3[nH]c4ccccc4c3C[C@H]3C(=O)N(c4ccccc4C(=O)NCCN4CCOCC4)C(=O)N23)cc1 (some centres not stated) | 1.0 | · | · | 28.4* | -12.5 | 7.1 | 21.7*
Cc1ccc(NC(=O)Nc2ccc(F)cc2)cc1Cl | 10.7 | 3.9 | 5.1 | 27.8* | -12.7 | 9.0 | 52.2*
CC(NC(=S)Nc1ccc(F)cc1)C(c1cccs1)N1CCOCC1 (configuration not stated) | 1.5 | -3.6 | -0.5 | 22.9* | -12.9 | 20.6 | -7.1
CC1CCN(C(=S)SCc2nc(N)nc(Nc3ccccc3)n2)CC1 | -4.8 | -1.2 | 0.4 | -6.8 | -16.8 | · | ·
COc1cccc(-c2c(C(=O)O)cc(O)c3ccc(OC)cc23)c1 | 3.6 | · | · | · | 0.9 | · | ·
C=CCN(CC(=O)Nc1c(C)cccc1CC)C(=O)SCCC | -2.1 | -1.4 | -0.6 | 26.6* | 2.7 | 20.4 | 17.8
CCOc1ccc(C(=O)NC(C(=O)NCCc2ccc(OC(F)F)cc2)C(C)C)cc1 (configuration not stated) | 0.3 | · | · | -6.3 | -5.6 | · | ·
O=c1[nH]cnc2c1ncn2-c1ccc(N(CCO)CCO)cc1 | -4.2 | · | · | · | 15.2 | · | ·
OC(CNCc1ccc(F)cc1)(c1ccc(F)cc1)c1ccc(F)cc1 | 4.5 | 0.3 | 2.6 | 33.9* | -53.1 | 28.8* | 29.8*
Cc1ccc(CCNC(=O)C2CCCN(c3ncnc4c3nc3n4CCCCC3)C2)cc1 (configuration not stated) | 3.2 | · | · | 1.9 | 13.1 | · | ·
CCc1ccc(-c2cc(C)no2)cc1S(=O)(=O)Nc1cc(C)on1 | 0.4 | · | · | -5.3 | 12.8 | · | ·
COc1ccc(NC(=O)CC2C(=O)N(C)C(=S)N2CCc2ccccc2F)cc1 (configuration not stated) | 1.1 | 1.6 | 2.2 | -10.6 | -23.9 | · | ·
CC(C)c1cccc(C(C)C)c1NC(=O)Cn1c(=O)cnc2ccccc21 | -1.6 | -1.7 | -0.3 | 22.3* | -5.3 | 10.5 | 12.6
O=C(Nc1ccc([N+](=O)[O-])cc1)c1ccc(Cn2cc([N+](=O)[O-])cn2)cc1 | -0.8 | 3.6 | 0.3 | 23.8* | 2.7 | 66.5* | 72.2*
CC(C)n1cc(NC(=O)c2cc(-c3ccccc3)on2)cn1 | 0.8 | 0.4 | 0.7 | 24.3* | -5.3 | 14.3 | 30.0*
O=C(NCCCn1cccn1)C1CCC(=O)N(Cc2ccccc2F)C1 (configuration not stated) | -0.9 | · | · | -1.6 | -4.8 | · | ·
Cc1ccc(C(=O)OCC(=O)Nc2cc(C(C)(C)C)no2)c(C)c1 | 5.1 | · | · | · | -10.9 | · | ·
